Measured values from ChEMBL document CHEMBL1944564, “Discovery of a novel and potent class of F. tularensis enoyl-reductase (FabI) inhibitors by molecular shape and electrostatic matching” (J Med Chem, 2012).
≈ marks a conversion by molar mass, not a printed value.

Key:
[1] = Inhibition of N-terminus His-tagged Francisella tularensis subsp. Tularensis Schu4 […] expressed in Escherichia coli […] cells assessed as conversion of crotonyl-CoA and NADH to butyryl-CoA and NAD+ preincubated for 30 mins by measured fluorescence analysis; set-up: species or system Francisella tularensis subsp. tularensis SCHU S4
Procedure, shortened: (§1)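 Recombinant N-terminal His-tagged F. tularensis FabI, expressed in E. coli BL21(DE3) and purified by Ni-affinity and size exclusion to >98%, was used at 0.2 μM. Inhibitor in DMSO was preincubated 30 min, then 200 μM crotonyl-CoA was added. The rate of decrease in NADH fluorescence (ex 340/em 450 nm) gave % inhibition versus a DMSO control.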

[2] = tested on: DL21 (DE3); assay: Inhibition of N-terminus His-tagged Francisella tularensis subsp. Tularensis Schu4 […] expressed in Escherichia coli […] cells assessed as conversion of crotonyl-CoA and NADH to butyryl-CoA and NAD+ preincubated at 100 uM for 30 mins by fluorescence analysis; conditions: Francisella tularensis subsp. tularensis SCHU S4; procedure, shortened: as §1
[3] = tested on: Escherichia coli; assay: Antibacterial activity against Escherichia coli BW251113 after overnight incubation; format: functional
Procedure, shortened: (§2)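 Broth microdilution in LB with 2-fold serial dilutions of compound and ciprofloxacin as control.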

[4] = tested on: Escherichia coli; assay: Antibacterial activity against Escherichia coli BW251113 harboring TolC deletion mutation after overnight incubation; format: functional
[5] = tested on: Francisella tularensis; assay: Antibacterial activity against Francisella tularensis after overnight incubation; format: functional
[6] = tested on: Bacillus anthracis; assay: Antibacterial activity against Bacillus anthracis after overnight incubation; format: functional
[7] = tested on: Yersinia pestis; assay: Antibacterial activity against Yersinia pestis after overnight incubation; format: functional
[8] = tested on: Staphylococcus aureus; assay: Antibacterial activity against Staphylococcus aureus after overnight incubation; format: functional; procedure, shortened: as §2
[9] = tested on: Staphylococcus aureus; assay: Antibacterial activity against methicillin-resistant Staphylococcus aureus after overnight incubation; format: functional; procedure, shortened: as §2

Question: For `Cc1ccc(Cn2cnc3ccccc32)cc1`, which IC50 [1] is on record?
Answer: Its IC50 is 90 µM.

Question: Which IC50 [1] does the source give for `Nc1ncc(Cc2ccc(Cl)cc2)s1` here?
Answer: The IC50 was 63 µM.

Question: And the inhibition [2]?
Answer: Its inhibition is 49%.

Question: For `Clc1ccc(Cn2cnc3ccccc32)c(Cl)c1`, which IC50 [1] is on record?
Answer: Its IC50 is 22 µM.

Question: With `Brc1ccc(Cn2cnc3ccccc32)cc1` as the compound, how does the IC50 [1] read?
Answer: The IC50 was 27.4 µM.

Question: Which IC50 [1] does the source give for `Cc1nc2ccccc2n1Cc1ccc(Cl)c(Cl)c1` here?
Answer: The IC50 was 3.2 µM.

Question: What about the MIC [3] of the same compound?
Answer: The MIC was 50 µg/mL (≈ 172 µM).

Question: What about the MIC [4] of the same compound?
Answer: Its MIC is 25 µg/mL (≈ 85.9 µM).

Question: And the MIC [5]?
Answer: Its MIC is 9.4 µg/mL (≈ 32.3 µM).

Question: And the MIC [6]?
Answer: The MIC was 25 µg/mL (≈ 85.9 µM).

Question: And the MIC [7]?
Answer: Its MIC is ≥ 50 µg/mL.

Question: And the MIC [8]?
Answer: The MIC was 50 µg/mL (≈ 172 µM).

Question: For `COc1ccc(Cn2cnc3ccccc32)cc1`, which IC50 [1] is on record?
Answer: The IC50 was 38 µM.

Question: Which IC50 [1] does the source give for `Clc1ccc(Cn2cnc3ccccc32)cc1` here?
Answer: Its IC50 is 27 µM.

Question: And the inhibition [2]?
Answer: Its inhibition is 70%.

Question: For `Clc1cccc(Cn2cnc3ccccc32)c1`, which IC50 [1] is on record?
Answer: Its IC50 is 85 µM.

Question: With `Cc1cc2ncn(Cc3ccc(Cl)cc3)c2cc1C` as the compound, how does the IC50 [1] read?
Answer: The IC50 was 0.3 µM.

Question: What about the MIC [3] of the same compound?
Answer: Its MIC is > 50 µg/mL.

Question: What about the MIC [4] of the same compound?
Answer: Its MIC is 12.5 µg/mL (≈ 46.2 µM).

Question: What about the MIC [5] of the same compound?
Answer: The MIC was 15.6 µg/mL (≈ 57.6 µM).

Question: What about the MIC [6] of the same compound?
Answer: The MIC was > 50 µg/mL.

Question: What about the MIC [7] of the same compound?
Answer: The MIC was > 50 µg/mL.

Question: What about the MIC [8] of the same compound?
Answer: The MIC was > 50 µg/mL.

Question: For `Cc1cc2ncn(C(=O)c3cccc(Cl)c3)c2cc1C`, which IC50 [1] is on record?
Answer: The IC50 was > 100 µM.

Question: Which IC50 [1] does the source give for `Fc1ccc(Cn2cnc3ccccc32)cc1` here?
Answer: The IC50 was > 100 µM.

Question: For `Cc1cc2ncn(Cc3ccc(Cl)cc3Cl)c2cc1C`, which IC50 [1] is on record?
Answer: Its IC50 is 0.7 µM.

Question: And the MIC [3]?
Answer: The MIC was > 200 µg/mL.

Question: And the MIC [4]?
Answer: Its MIC is 19 µg/mL (≈ 62.3 µM).

Question: And the MIC [5]?
Answer: The MIC was 4.3 µg/mL (≈ 14.1 µM).

Question: What about the MIC [6] of the same compound?
Answer: The MIC was > 38 µg/mL.

Question: What about the MIC [7] of the same compound?
Answer: The MIC was > 38 µg/mL.

Question: What about the MIC [8] of the same compound?
Answer: Its MIC is 38 µg/mL (≈ 125 µM).

Question: And the MIC [9]?
Answer: Its MIC is 38 µg/mL (≈ 125 µM).

Question: With `c1ccc(Cn2cnc3ccccc32)cc1` as the compound, how does the IC50 [1] read?
Answer: The IC50 was > 100 µM.

Question: With `O=C(c1ccc(Cl)cc1)n1cnc2ccccc21` as the compound, how does the IC50 [1] read?
Answer: The IC50 was > 100 µM.

Question: For `Nc1nc2ccccc2n1Cc1ccc(Cl)cc1`, which IC50 [1] is on record?
Answer: The IC50 was > 100 µM.

Question: With `Cc1cc2ncn(Cc3ccc(Cl)c(Cl)c3)c2cc1C` as the compound, how does the IC50 [1] read?
Answer: Its IC50 is 0.3 µM.

Question: And the MIC [3]?
Answer: The MIC was > 200 µg/mL.

Question: What about the MIC [4] of the same compound?
Answer: Its MIC is 6.25 µg/mL (≈ 20.5 µM).

Question: What about the MIC [5] of the same compound?
Answer: Its MIC is 7.8 µg/mL (≈ 25.6 µM).

Question: What about the MIC [6] of the same compound?
Answer: The MIC was 9.4 µg/mL (≈ 30.8 µM).

Question: What about the MIC [7] of the same compound?
Answer: The MIC was ≥ 50 µg/mL.

Question: What about the MIC [8] of the same compound?
Answer: The MIC was 25 µg/mL (≈ 81.9 µM).

Question: What about the MIC [9] of the same compound?
Answer: Its MIC is 50 µg/mL (≈ 164 µM).

Question: Which inhibition [2] does the source give for `O=C(NC(=O)c1cc(-c2ccc(Cl)cc2)oc1C(F)(F)F)c1ccccc1O` here?
Answer: Its inhibition is 39%.

Question: With `Clc1ccc(Cn2cnc3ccccc32)cc1Cl` as the compound, how does the IC50 [1] read?
Answer: The IC50 was 4.7 µM.

Question: And the MIC [3]?
Answer: The MIC was > 200 µg/mL.

Question: And the MIC [4]?
Answer: The MIC was 25 µg/mL (≈ 90.2 µM).

Question: And the MIC [5]?
Answer: The MIC was 17.2 µg/mL (≈ 62.1 µM).

Question: And the MIC [6]?
Answer: The MIC was 50 µg/mL (≈ 180 µM).

Question: What about the MIC [7] of the same compound?
Answer: Its MIC is 25 µg/mL (≈ 90.2 µM).

Question: What about the MIC [8] of the same compound?
Answer: Its MIC is 50 µg/mL (≈ 180 µM).

Question: What about the MIC [9] of the same compound?
Answer: Its MIC is 50 µg/mL (≈ 180 µM).
